Measurements taken from ChEMBL document CHEMBL4425094, “Novel Benzo[a]quinolizidine Analogs Induce Cancer Cell Death through Paraptosis and Apoptosis” (J Med Chem, 2016).
Calls of active or inactive are those of the source. No cut-off for these calls is given here.

Assays:
PC-3 [1] = experiment: Induction of apoptosis in human PC3 cells assessed as viable cells at 1 uM after 24 hrs by Annexin V-FITC/propidium iodide based flow cytometric analysis (reference value: 95.4 %); type: functional; conditions: PC-3, 24 h, read-out: Activity
Outline: (§1)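 PC3 cells exposed to 0.5, 1 or 2 μM for 24 h, then stained with Annexin V-FITC and PI and analyzed by FACSCalibur flow cytometry. Populations assigned as necrotic (Annexin V−/PI+), late apoptotic (double positive), normal (Annexin V−/PI−) and early apoptotic (Annexin V+/PI−). DMSO vehicle control.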

PC-3 [2] = experiment: Induction of apoptosis in human in human PC3 cells assessed as reduction in cell viability in presence of caspase inhibitor by MTT assay
PC-3 [3] = experiment: Induction of apoptosis in human PC3 cells assessed as necrotic cells at 0.5 uM after 24 hrs by Annexin V-FITC/propidium iodide based flow cytometric analysis (reference value: 1.1 %); type: functional; outline: as §1
PC-3 [4] = experiment: Induction of endoplasmic reticulum derived cytoplasmic vacuole formation in human PC3 cells after 4 to 8 hrs by ER-tracker staining based fluorescence microscopy; type: functional, cell-based
Outline: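 PC3 cells incubated with vehicle or agent for 0, 4 or 8 h. They were then stained at 37 °C for 15 min with ER-Tracker (1:3000) plus 10 μg/mL Hoechst 33342, washed with PBS and imaged by fluorescence/confocal microscopy.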

PC-3 [5] = experiment: Induction of cell cycle arrest in human PC3 cells assessed as accumulation in G0/G1 phase at 0.5 uM after 24 hrs by […]propidium iodide based flow cytometric analysis (reference value: 43.5 to 62.5 %); type: functional
PC-3 [6] = experiment: Cytotoxicity against human PC3 cells assessed as reduction in cell viability at 1 uM after 24 hrs in presence of […] inhibitor E-64d by MTT assay; type: functional, cell-based
Outline: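 PC3 cells pretreated with autophagy inhibitor 3-MA or E64d, then given 1 μM compound for 24 h. Viability measured by MTT (4 h, 570 nm). Morphology checked by phase-contrast microscopy.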

PC-3 [7] = experiment: Induction of ER stress in human PC3 cells assessed as GRP78 upregulation incubated for 22 hrs after ER stress inhibitor 4-PBA exposure for 2 hrs by Western blot analysis; type: functional, cell-based
Outline: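 PC3 cells pretreated 2 h with 4-PBA (100 μM), then compound added for a further 22 h. Viability measured by MTT. GRP78 assessed by Western blot, along with XBP1 mRNA splicing analysis. Morphology by phase contrast.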

PC-3 [8] = experiment: Induction of apoptosis in human PC3 cells assessed as late apoptotic cells at 1 uM after 24 hrs by Annexin V-FITC/propidium iodide based flow cytometric analysis (reference value: 1.1 %); type: functional; outline: as §1

Cc1cc(C)cc(COc2cc3c(cc2OCc2cc(C)cc(C)c2)[C@@H]2C[C@H](O)C[C@@H](C)N2CC3)c1 (racemic)
viability at 1 µM (PC-3 [1]): 90% | Activity (PC-3 [2]): inactive | Activity (PC-3 [3]): 1% | Activity (PC-3 [4]): Active | Activity (PC-3 [5]): 63.8 - 70.2% | Activity (PC-3 [6]): inactive | Activity (PC-3 [7]): inactive | Activity (PC-3 [8]): 2.6%
